Test results as given in ChEMBL document CHEMBL3877303 (J Med Chem, 2017).
Each block holds one compound with its values, some of them ahead of it. Active and inactive are the calls of the source. The rule behind the calls is not given here.

Key:
[1] = target: Tyrosine-protein kinase ABL1 (Homo sapiens, UniProt P00519); experiment: Inhibition of C-terminal His-tagged human ABL1 expressed in baculovirus infected SF9 cells assessed as residual activity at 1 uM using Tyr 02 peptide as substrate measured after 1 hr by FRET based Z'Lyte assay relative to control
[2] = target: Tyrosine-protein kinase Blk (Homo sapiens, UniProt P51451); experiment: Inhibition of full length recombinant His-tagged human BLK cytoplasmic domain expressed in baculovirus expression system assessed as residual activity at 1 uM measured after 1 hr by FRET based Z'Lyte assay relative to control
[3] = target: Discoidin domain-containing receptor 2 (Homo sapiens, UniProt Q16832); experiment: Inhibition of recombinant His-tagged human DDR2 cytoplasmic domain expressed in baculovirus expression system measured after 1 hr by FRET based Z'Lyte assay
Method in brief: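 Z'-LYTE FRET biochemical kinase assay run by Invitrogen on selected kinases identified from binding profiling; IC50 from dose-response.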

[4] = target: Platelet-derived growth factor receptor beta (Homo sapiens, UniProt P09619); experiment: Inhibition of Tel-fused PDGFR-beta (unknown origin) expressed in BAF3 cells assessed as growth inhibition measured after 72 hrs by CellTiter-Glo or CCK8 assay; format: cell-based
Method in brief: (§1)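 BaF3 lines were made by retroviral transduction with kinase-fusion MSCV vectors packaged in HEK293T cells. Cells were selected with puromycin for 48 h, then selected again without IL-3 so growth depends on the introduced kinase. […] They were seeded at 1 to 2.5×10^4 cells/mL with compound dilutions and incubated 72 h. Viability was read by CellTiter-Glo luminescence or CCK-8 absorbance (450/655 nm), normalized to DMSO control; GI50 was curve-fitted from triplicate tests.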

BaF3 = experiment: Inhibition of BCR/ABL p210 fusion protein F317L mutant (unknown origin) expressed in BAF3 cells assessed as growth inhibition measured after 72 hrs by CellTiter-Glo or CCK8 assay; format: cell-based; settings: Homo sapiens; method in brief: as §1
[5] = tested on: Mast/stem cell growth factor receptor Kit (Homo sapiens), P10721 [L576P]; experiment: Inhibition of Tel-fused c-KIT L576P mutant (unknown origin) expressed in BAF3 cells assessed as growth inhibition measured after 72 hrs by CellTiter-Glo or CCK8 assay; format: cell-based; method in brief: as §1
[6] = target: T1, BCR/ABL p210 fusion protein (Homo sapiens, UniProt A1Z199); experiment: Inhibition of BCR/ABL p210 fusion protein mediated signaling pathways assessed as reduction in CrkL phosphorylation at Y207 in human K562 cells at 0.01 to 3 uM measured after 2 hrs by immunoblotting; format: cell-based
Method in brief: (§2)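 After an ice-cold PBS wash, cells were lysed in RIPA buffer (50 mM Tris pH 8.0) with protease and phosphatase inhibitors, and protein was quantified by BCA. Lysates were run on SDS-PAGE, transferred to PVDF and blocked in 5% milk/TBST. Phospho- and total proteins were probed by immunoblot with ECL detection; β-actin served as loading control.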

[7] = target: T1, BCR/ABL p210 fusion protein; experiment: Inhibition of BCR/ABL p210 fusion protein mediated signaling pathways assessed as reduction in ERK phosphorylation at T202/Y204 in human KU812 cells at 0.01 to 3 uM measured after 2 hrs by immunoblotting; format: cell-based; method in brief: as §2
[8] = target: T1, BCR/ABL p210 fusion protein; experiment: Inhibition of BCR/ABL p210 fusion protein mediated signaling pathways assessed as reduction in Stat5 phosphorylation at Y694 in human MEG01 cells at 0.01 to 3 uM measured after 2 hrs by immunoblotting; format: cell-based; settings: MEG-01; method in brief: as §2
[9] = target: T2, Mast/stem cell growth factor receptor Kit (Homo sapiens, UniProt P10721); experiment: Inhibition of c-KIT autophosphorylation at Y719 in human GIST882 cells at 0.01 to 3 uM measured after 2 hrs by immunoblotting; format: cell-based; method in brief: as §2
[10] = target: T2, Mast/stem cell growth factor receptor Kit; experiment: Inhibition of c-KIT mediated signaling pathways assessed as reduction in AKT phosphorylation at S473 in human GISTT1 cells at 0.03 to 10 uM measured after 2 hrs by immunoblotting; format: cell-based; method in brief: as §2
[11] = target: T2, Mast/stem cell growth factor receptor Kit; experiment: Inhibition of c-KIT mediated signaling pathways assessed as reduction in ERK1/2 phosphorylation at T202/Y204 in human GIST882 cells at 0.03 to 10 uM measured after 2 hrs by immunoblotting; format: cell-based; method in brief: as §2
[12] = Cell cycle arrest in human MEG01 cells assessed as accumulation at G0/G1 phase at 0.3 uM after 24 hrs by propidium iodide/RNase staining based flow cytometry; format: functional; settings: MEG-01
Method in brief: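 Cells were exposed to serially diluted compound, then fixed in cold 70% ethanol overnight at -20 °C. They were stained with PI/RNase buffer for DNA-content cell-cycle analysis.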

K562 [13] = experiment: Induction of apoptosis in human K562 cells assessed as cleavage of PARP at 0.1 to 3 uM by Western blot analysis; format: functional, cell-based
Method in brief: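 Cells were treated with DMSO or serially diluted compound for the indicated periods. They were washed in ice-cold PBS and lysed in RIPA buffer with protease/phosphatase inhibitors, and protein was quantified by BCA. Lysates were resolved by SDS-PAGE, transferred to PVDF and blocked in 5% milk/TBST. Blots were probed for PARP and caspase-3, with β-actin as loading control, and detected by ECL.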

[14] = AUC (0 to infinity) in Sprague-Dawley rat at 1 mg/kg, iv; format: ADME, organism-based; parameters: dose 1 mg/kg, route intravenous, time infinity; settings: in vivo
Method in brief: (§3)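 Male Sprague-Dawley rats aged six to eight weeks were fasted overnight and then dosed iv or orally. Blood (~0.2 mL) was drawn from the jugular vein into heparin and kept on ice. Sampling was at 1 min to 8 h for iv and 5 min to 24 h for oral. Plasma was separated by centrifugation at 2-8 °C and stored at -80 °C until analysis.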

[15] = AUC (0 to infinity) in Sprague-Dawley rat at 10 mg/kg, po; format: ADME, organism-based; parameters: dose 10 mg/kg, time infinity, route oral; settings: in vivo; method in brief: as §3
K562 [16] = experiment: Induction of apoptosis in human K562 cells xenografted in nu/nu mouse administered daily via oral gavage measured 28 days post compound treatment by TUNEL staining based assay; format: functional, cell-based
Method in brief: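 K562 xenograft tumors from daily orally dosed mice were fixed in 10% neutral-buffered formalin and paraffin-embedded. Six-micron sections were TUNEL-stained to detect apoptotic nuclei.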

[17] = target: Tyrosine-protein kinase Lck (Homo sapiens, UniProt P06239); settings: BaF3
[18] = Anticancer activity against human GISTT1 cells xenografted in nu/nu mouse assessed as tumor growth inhibition at 100 mg/kg, po administered daily via oral gavage measured 21 days post compound treatment relative to vehicle-treated control; settings: 504 h, read-out: GI
[19] = target: T2, Mast/stem cell growth factor receptor Kit; settings: GISTT1, 1 uM
[20] = target: T2, Mast/stem cell growth factor receptor Kit; settings: GISTT1, 1 uM; remark: listed apart in the source
[21] = target: T2, Mast/stem cell growth factor receptor Kit; settings: GISTT1, 1 uM; remark: listed apart in the source
[22] = target: T2, Mast/stem cell growth factor receptor Kit; settings: 1 uM

T1 sequence (A1Z199 1-97): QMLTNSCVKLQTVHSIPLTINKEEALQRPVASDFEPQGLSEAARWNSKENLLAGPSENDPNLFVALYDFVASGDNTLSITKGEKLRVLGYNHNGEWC
T2 sequence (P10721 whole entry): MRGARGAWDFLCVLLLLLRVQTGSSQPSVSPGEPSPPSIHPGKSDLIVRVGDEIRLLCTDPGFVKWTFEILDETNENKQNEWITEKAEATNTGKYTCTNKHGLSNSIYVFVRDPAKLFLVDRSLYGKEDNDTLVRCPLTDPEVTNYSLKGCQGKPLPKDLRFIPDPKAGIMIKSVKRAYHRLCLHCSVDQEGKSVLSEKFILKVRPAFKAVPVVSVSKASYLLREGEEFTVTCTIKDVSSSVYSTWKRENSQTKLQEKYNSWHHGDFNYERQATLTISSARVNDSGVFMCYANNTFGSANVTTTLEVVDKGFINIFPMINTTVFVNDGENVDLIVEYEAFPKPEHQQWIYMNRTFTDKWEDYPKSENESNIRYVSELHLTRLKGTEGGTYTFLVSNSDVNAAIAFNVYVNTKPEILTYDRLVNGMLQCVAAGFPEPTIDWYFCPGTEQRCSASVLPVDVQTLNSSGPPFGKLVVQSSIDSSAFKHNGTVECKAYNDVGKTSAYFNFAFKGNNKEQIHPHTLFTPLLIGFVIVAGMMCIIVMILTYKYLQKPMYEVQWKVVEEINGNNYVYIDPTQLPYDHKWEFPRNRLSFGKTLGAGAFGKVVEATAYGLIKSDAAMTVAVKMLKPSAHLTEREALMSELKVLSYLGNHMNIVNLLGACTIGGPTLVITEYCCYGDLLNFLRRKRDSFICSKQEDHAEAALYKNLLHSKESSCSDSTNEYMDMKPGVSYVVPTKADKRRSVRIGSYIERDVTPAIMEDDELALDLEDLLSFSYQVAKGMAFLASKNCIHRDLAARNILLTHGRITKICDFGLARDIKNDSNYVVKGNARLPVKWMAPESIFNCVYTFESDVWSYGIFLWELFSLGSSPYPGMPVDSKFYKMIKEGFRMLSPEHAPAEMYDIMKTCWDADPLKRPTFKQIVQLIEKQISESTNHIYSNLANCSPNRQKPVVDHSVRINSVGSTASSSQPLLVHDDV
Sequence of Tyrosine-protein kinase Blk (P51451 2-505 limits assumed): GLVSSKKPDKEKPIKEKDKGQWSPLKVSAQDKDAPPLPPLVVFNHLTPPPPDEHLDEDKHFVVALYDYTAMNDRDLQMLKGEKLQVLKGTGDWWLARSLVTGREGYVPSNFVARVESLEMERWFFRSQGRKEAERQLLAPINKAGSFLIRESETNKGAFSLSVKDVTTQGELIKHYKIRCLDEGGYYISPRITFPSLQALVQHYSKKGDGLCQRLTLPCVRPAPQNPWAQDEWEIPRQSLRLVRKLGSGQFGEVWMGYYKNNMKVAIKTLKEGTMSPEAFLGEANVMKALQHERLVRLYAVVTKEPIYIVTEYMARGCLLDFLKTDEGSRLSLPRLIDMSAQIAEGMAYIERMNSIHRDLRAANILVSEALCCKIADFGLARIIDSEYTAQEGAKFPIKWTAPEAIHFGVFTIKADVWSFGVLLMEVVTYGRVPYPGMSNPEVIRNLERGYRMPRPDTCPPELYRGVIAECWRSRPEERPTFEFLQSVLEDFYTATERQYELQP
Sequence of Mast/stem cell growth factor receptor Kit (Homo sapiens), P10721 [L576P] (P10721 whole entry L576P, the tested form may be a part): as the sequence (P10721 whole entry) above, with L576P counted along it
Sequence of Tyrosine-protein kinase ABL1 (P00519 whole entry, the tested form may be a part): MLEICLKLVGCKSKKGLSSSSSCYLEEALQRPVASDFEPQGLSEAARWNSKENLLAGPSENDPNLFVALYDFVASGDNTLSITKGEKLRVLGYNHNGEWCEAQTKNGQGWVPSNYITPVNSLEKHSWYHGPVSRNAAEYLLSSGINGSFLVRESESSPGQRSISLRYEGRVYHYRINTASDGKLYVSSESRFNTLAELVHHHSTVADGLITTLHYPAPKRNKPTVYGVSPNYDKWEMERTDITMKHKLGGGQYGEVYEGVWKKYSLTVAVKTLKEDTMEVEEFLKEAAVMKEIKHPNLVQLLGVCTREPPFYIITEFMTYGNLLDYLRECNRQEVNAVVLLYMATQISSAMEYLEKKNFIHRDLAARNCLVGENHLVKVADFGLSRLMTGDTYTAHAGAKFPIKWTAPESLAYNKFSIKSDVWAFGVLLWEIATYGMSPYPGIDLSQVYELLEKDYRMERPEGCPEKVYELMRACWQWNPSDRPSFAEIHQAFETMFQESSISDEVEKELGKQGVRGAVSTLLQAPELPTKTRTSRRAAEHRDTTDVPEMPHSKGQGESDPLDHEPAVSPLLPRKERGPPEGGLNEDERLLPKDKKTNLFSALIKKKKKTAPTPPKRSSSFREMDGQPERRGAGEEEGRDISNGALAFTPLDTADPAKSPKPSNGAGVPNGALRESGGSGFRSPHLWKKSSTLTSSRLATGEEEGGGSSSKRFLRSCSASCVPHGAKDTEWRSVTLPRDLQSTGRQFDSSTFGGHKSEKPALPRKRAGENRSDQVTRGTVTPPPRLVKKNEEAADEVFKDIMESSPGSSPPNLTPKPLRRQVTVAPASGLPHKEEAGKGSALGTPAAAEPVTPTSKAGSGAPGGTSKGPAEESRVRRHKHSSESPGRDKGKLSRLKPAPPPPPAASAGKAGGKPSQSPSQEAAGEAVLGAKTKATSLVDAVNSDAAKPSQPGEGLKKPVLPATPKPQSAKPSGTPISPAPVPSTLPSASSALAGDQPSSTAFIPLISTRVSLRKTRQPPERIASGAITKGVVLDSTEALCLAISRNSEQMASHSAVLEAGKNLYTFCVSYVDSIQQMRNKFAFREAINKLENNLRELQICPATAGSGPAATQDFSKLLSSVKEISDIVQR
Sequence of Discoidin domain-containing receptor 2 (Q16832 whole entry, the tested form may be a part): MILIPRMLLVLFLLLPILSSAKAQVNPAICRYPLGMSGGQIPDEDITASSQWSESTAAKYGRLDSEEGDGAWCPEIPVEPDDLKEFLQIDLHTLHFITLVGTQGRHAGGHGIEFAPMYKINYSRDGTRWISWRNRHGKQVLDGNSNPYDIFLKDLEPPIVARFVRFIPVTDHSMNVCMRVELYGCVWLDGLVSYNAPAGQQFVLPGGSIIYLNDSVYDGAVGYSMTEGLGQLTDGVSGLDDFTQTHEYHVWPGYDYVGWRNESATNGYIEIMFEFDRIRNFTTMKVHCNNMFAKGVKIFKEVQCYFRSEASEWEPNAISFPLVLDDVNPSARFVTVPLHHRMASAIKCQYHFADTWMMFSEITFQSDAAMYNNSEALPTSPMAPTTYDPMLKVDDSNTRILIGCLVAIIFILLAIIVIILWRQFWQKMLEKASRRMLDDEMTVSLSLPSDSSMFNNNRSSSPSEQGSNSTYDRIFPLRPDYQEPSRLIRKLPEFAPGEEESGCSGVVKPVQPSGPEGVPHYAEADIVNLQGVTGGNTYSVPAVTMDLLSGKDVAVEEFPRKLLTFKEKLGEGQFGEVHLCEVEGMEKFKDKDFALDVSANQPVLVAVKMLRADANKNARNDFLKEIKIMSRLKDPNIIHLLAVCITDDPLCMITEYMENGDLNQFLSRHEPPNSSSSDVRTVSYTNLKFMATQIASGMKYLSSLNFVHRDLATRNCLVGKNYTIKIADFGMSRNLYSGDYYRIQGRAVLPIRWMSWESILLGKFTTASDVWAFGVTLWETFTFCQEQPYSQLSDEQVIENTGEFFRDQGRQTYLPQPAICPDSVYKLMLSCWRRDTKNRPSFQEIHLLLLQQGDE
Sequence of Platelet-derived growth factor receptor beta (P09619 whole entry, the tested form may be a part): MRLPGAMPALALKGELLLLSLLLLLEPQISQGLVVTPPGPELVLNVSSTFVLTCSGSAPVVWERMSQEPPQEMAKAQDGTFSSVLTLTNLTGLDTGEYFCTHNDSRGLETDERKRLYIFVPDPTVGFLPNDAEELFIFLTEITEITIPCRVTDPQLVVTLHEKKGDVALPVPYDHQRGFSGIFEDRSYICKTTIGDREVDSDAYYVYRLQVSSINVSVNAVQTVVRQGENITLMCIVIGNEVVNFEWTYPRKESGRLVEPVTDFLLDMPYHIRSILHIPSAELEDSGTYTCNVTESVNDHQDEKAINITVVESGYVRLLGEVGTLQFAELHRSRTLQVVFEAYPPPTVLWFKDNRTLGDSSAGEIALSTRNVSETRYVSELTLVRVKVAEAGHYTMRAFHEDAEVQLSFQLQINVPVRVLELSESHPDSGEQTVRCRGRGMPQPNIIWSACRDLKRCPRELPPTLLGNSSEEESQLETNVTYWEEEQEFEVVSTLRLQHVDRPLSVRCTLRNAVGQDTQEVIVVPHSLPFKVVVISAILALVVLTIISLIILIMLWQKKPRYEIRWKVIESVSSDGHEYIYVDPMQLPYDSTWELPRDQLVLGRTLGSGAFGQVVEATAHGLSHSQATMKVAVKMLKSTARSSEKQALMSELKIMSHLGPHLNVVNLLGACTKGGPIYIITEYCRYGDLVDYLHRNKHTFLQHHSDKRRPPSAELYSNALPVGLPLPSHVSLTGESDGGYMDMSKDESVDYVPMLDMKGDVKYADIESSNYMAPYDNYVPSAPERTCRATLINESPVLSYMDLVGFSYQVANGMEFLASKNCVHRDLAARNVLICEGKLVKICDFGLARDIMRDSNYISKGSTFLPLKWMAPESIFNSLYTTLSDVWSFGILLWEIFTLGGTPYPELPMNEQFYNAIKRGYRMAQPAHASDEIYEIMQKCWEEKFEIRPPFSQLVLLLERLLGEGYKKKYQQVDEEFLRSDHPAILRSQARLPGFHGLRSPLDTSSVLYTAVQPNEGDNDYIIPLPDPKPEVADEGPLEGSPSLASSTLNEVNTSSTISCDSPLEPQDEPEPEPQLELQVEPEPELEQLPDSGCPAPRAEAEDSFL

- Activity [1]: 0.3%
- Activity [2]: 0.45%
- IC50 [3]: 325 nM
- GI50 [4]: 14 nM
- GI50 (BaF3): 670 nM
- GI50 [5]: 221 nM
- inhibition [6]: Active
- inhibition [7]: Active
- inhibition [8]: Active
- inhibition [9]: Active
- inhibition [10]: Active
- inhibition [11]: Active
- AUC(0-inf) [14]: 558 ng·h/mL
- AUC(0-inf) [15]: 2430 ng·h/mL
- GI50 [17]: 386 nM
Structure (SMILES): Cc1ccc(C(=O)N2CCC(Oc3cc(NC(=O)c4ccc(CN5CCN(C)CC5)c(C(F)(F)F)c4)ccc3C)CC2)cn1
- Activity [12]: Active
- Activity (K562 [13]): Active
- Activity (K562 [16]): Dose-dependent effect
- inhibition in vivo at 100 mg/kg [18]: 46.5%

- inhibition [19]: Active
- inhibition [20]: Active
- inhibition [21]: Active
- inhibition [22]: Active
Structure (SMILES): Cc1ccc(NC(=O)c2ccc(CN3CCN(C)CC3)cc2)cc1Nc1nccc(-c2cccnc2)n1 [IMATINIB]
